Assay: Toxicity liver stage against HepG2, at 10uM
Format: cell-based
Set-up: test concentration 10 uM, cell line HepG2-A16-CD81EGFP
Details: human, HepG2-A16-CD81EGFP cells; read-out: INHIBITION
Procedure, shortened: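 Uninfected HepG2-A16-CD81EGFP cells, 3 × 10^3 per well, 1536-well, plated on prespotted compound at 10 μM final, parasite-free screening media added to match infected plates; puromycin 10 μM positive, DMSO 0.5% negative; run in parallel with 48 h PbLuc assay at 37 °C, 5% CO2; viability by CellTiter-Glo luminescence, normalized to controls.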

Structure (SMILES)	cytotoxicity at 10 µM [%]
Cc1cccc(C(=O)N(CCCO)S(=O)(=O)c2cccs2)c1	8.01
Cc1nc(CN2CCC3(CC2)CCN(C(=O)c2cscn2)C3)cs1	-71.9
CC(C)CNC(=O)COc1cccc[n+]1[O-]	-8.35
COC(=O)CC(NC(=O)c1cc(OC)c2c(c1)OCCO2)c1cccs1 (centres undefined)	2.01
COc1ccc(C(=O)C2CCCN(c3nccc(N)n3)C2)c(C)c1 (centres undefined)	5.67
CN(CCc1ccccc1)Cc1nc2c(cnn2C)c(=O)[nH]1	-3.18
CN1CCN(C(CNC(=O)c2ccc(Cl)cc2F)c2cccs2)CC1 (centres undefined)	84.6
Cc1ccc(N2N=C(C(=O)O)S(=O)(=O)c3cccnc32)cc1	-8.87
COCC(=O)N[C@@H]1CN(Cc2c[nH]nc2-c2cccs2)C[C@H]1O	1.48
CCOC1COC2(CCN(S(=O)(=O)c3ccc(F)cc3)CC2)C1 (centres undefined)	-109
Cc1cc(C(=O)NCC(Cc2cccc(F)c2)N2CCCCC2=O)no1 (centres undefined)	2.68
CC(C)n1ccnc1CN1CCCN(C(=O)c2nccnc2N)CC1	-7.26
Cc1oc(C(=O)O)cc1S(=O)(=O)Nc1cc(Br)ccc1F	-3.46
CC(C)n1cc(S(=O)(=O)NCCc2nnc3ccccn23)cn1	7.07
c1nc(N2CCCC2)cnc1C1CCNCC1	-3.87
O=C(CCn1c(C(F)(F)F)cc2cccnc21)NC1CCCC1	-14.3
CC(C)c1sc(Cl)nc1C(=O)N1CCN(c2ccccc2)CC1	-87.6
O=C(NCCc1ccccc1)C1CCC(Cn2cnnn2)CC1 (centres undefined)	2.01
Cc1cc(C2CCCCN2C(=O)c2cccn2C)nc2nccn12 (centres undefined)	-17.6
Cn1nc(CNC(=O)c2ccc3nsnc3c2)c2c1CCOC2	6.53
CC(C)c1ncncc1C(=O)NCCN1CCCS1(=O)=O	-8.98
CC(NC(=O)NCCn1ccnc1)c1ccc2c(c1)OCCCO2 (centres undefined)	-7.27

Structure (SMILES)	cytotoxicity at 10 µM [%]
CNC(=O)[C@@H]1CCO[C@@H]2CCN(CCc3ccccc3)C[C@H]21	2.55
CC(C)c1nc(CCN(C)c2nccc(N3CCCC(O)C3)n2)no1 (centres undefined)	-12
CN(CC(=O)N1CCCC1c1ccccn1)Cc1ccccc1 (centres undefined)	-0.51
CC(C)CN1CCC(NC(=O)c2ccc(F)cc2F)CC1	-3.1
CCC(O)CN1CCN(C(=O)c2cccn2Cc2cccnc2)CC1 (centres undefined)	-14.1
Cc1cc(NC(=O)CN(C)CC2CCCN2c2cccnn2)n(C)n1 (centres undefined)	7.85
Cc1ccc(O)c(CNCC(C)c2nc3ccccc3o2)n1 (centres undefined)	-1.74
COc1ccnc(N2CCN(C(=O)CN3CCCC3=O)CC2)n1	-5.21
NC1CCN(c2nccn3c(=O)[nH]nc23)CC1	3.65
CCSCCNc1nc(-c2ccccn2)nc2c1c(C)nn2C	6.35
CN(C)CCN1CCC2(CCCN(C(=O)C3CCC3)C2)CC1	4.38
CS(=O)(=O)c1cnc(CC2CC2)nc1C1CCCNC1 (centres undefined)	-33.5
COCCN1CCOCC12CCN(C(=O)c1ccncc1)CC2	-71.9
CC(C)c1cc(NC(=O)CN2CCc3nn(C)c(=O)cc3C2)on1	-4.44
CC[C@@H](C)[C@H](NC(=O)NC1CCS(=O)(=O)C1)C(=O)NCc1ccncc1 (some centres undefined)	-2.56
Cc1nccn1C1CCCN(C(=O)c2cccc(Cn3ccnc3)c2)C1 (centres undefined)	-24.6
CN(C)C(C(=O)N1CCC(c2ncc[nH]2)CC1)c1ccc2c(c1)OCO2 (centres undefined)	2.8
COc1ccc(C2=Nn3c(CCCN)nnc3-c3ccccc3C2)cc1	3.07
OC1(CN2CCCC2)COCCN(c2noc(-c3ccccc3)n2)C1 (centres undefined)	0.726
Cc1ccc(C(=O)N2CCC3(CC2)CC(c2ccccc2)C(=O)N3)cn1 (centres undefined)	-7.42
CC(C)(C)NC(=O)CNC(=O)c1cccnc1Oc1cccnc1	4.11
CCOC[C@@H]1CC[C@H]2[C@H](CCN2C(=O)c2ccncc2F)O1	-2.86

Structure (SMILES)	cytotoxicity at 10 µM [%]
CC(C)COC(C)C(=O)NCc1ccccc1 (centres undefined)	4.79
CC(=O)N1C(CN2CCCC2)C[C@@H]2CN(C(=O)c3ccoc3)CC[C@@H]21 (some centres undefined)	-0.655
CC(C)=CCS(=O)(=O)Cc1nc(C(C)C)no1	10.8
O=C(NC1CCCC1)NC1CCc2[nH]c(=O)ccc2C1 (centres undefined)	7.91
CN1CC2(CCN(C(=O)c3coc4c3C(=O)CCC4)C2)OC1=O (centres undefined)	-2.36
Cn1cccc1C(=O)N1CCC2(CCN2c2ncccn2)C1 (centres undefined)	10.7
COc1ccc(C(=O)NS(=O)(=O)c2cc(Cl)sc2Cl)cc1OC(F)F	-4.73
CC(C)(C)NC[C@@H]1CCC[C@@H]2CN(Cc3csnn3)C[C@@H]21	-134
CCC(C)NS(=O)(=O)c1ccc(C(=O)NC2(C#N)CCC2)cc1 (centres undefined)	-7.79
CC(Cn1cncn1)NC1CCN(Cc2cccc(O)c2)CC1 (centres undefined)	2.64
COc1cc2c(cc1CNC(=O)Cc1cc(C)on1)OC(C)C2 (centres undefined)	5.38
Cc1cc(SC(C)(C)C)ccc1NC(C)C(=O)NC(N)=O (centres undefined)	-5.36
c1cncc(CN2CCC3(CCCN(c4nncs4)C3)C2)c1 (centres undefined)	-144
CC(C)OCC(=O)N1CCCN(Cc2ccc(C#N)cc2)CC1	-7.41
Cc1cnn(CCNCc2csc(-c3ccc(C)o3)n2)c1	-1.64
COc1ccc(C)cc1CSCCn1nc2ccccn2c1=O	1.03
CN1CC(=O)N(c2ccsc2)CC12CCN(S(=O)(=O)C1CC1)C2 (centres undefined)	-0.298
Cc1cc(C)n(C2CCCN(C(=O)c3ccnc(N(C)C)c3)C2)n1 (centres undefined)	1.9
Cc1occc1C(=O)N1C[C@@H](C(=O)NCc2ccco2)C[C@H]2OCC[C@H]21	1.08
CN(C(=O)OC(C)(C)C)C1CCN(C(=O)c2cc(Cl)c[nH]2)C1 (centres undefined)	2.5
O=C(C1CCOCC1)N1C[C@H]2CCC[C@@]2(COCc2ccccn2)C1	-112
O=C(c1cnccn1)N1CCC(F)(F)C2(CCN(c3ccccn3)C2)C1 (centres undefined)	11.9

Structure (SMILES)	cytotoxicity at 10 µM [%]
O=C(c1cnccn1)N1CCC2(CCN(Cc3ccsc3)CC2)CC1	1.2
NC(=O)CN1CCCN(C(=O)Cc2ccc3ccccc3c2)CC1	7.82
Cn1c(=O)c2cc(C(=O)NCc3ccccn3)ccc2n(C)c1=O	-6.14
CNc1cc(C2CCCN2S(=O)(=O)c2cccc(F)c2)ccn1 (centres undefined)	-22.7
NC(=O)C1CCN(CCCNC(=O)Nc2nccs2)CC1	-0.287
CC(NC(=O)c1coc(COc2cccc(F)c2)n1)c1nnc(N)s1 (centres undefined)	-144
Cc1csc(CN2C[C@@H]3CN(CC4CCOCC4)CCO[C@@H]3C2)n1	-109
CC(C)(C)NC(=O)N1CCN2C(=O)OCC2C1 (centres undefined)	-1.96
CN1CCN(c2ccc(NC(=O)c3ccccn3)c(C(F)(F)F)c2)CC1	0.753
c1ccc(-c2nc3c(c(NCc4nnc5n4CCC5)n2)CCNC3)cc1	-3.71
CN1CCCN(C(=O)c2cnc(C(C)(C)C)nc2O)CC1	-0.0816
CCCN(CCOC)C(=O)c1cc(Cn2c(C)nc3ccccc32)[nH]n1	21.8
Cc1ccc(OC2CCN(CCn3cncn3)CC2)cc1	-1.67
CN(C)Cc1nnc2n1CCN(Cc1cccnc1)C2	-0.588
O=S(=O)(Nc1cnc(N2CCCC2)nc1)c1ccc(C(F)(F)F)cc1	3.15
Cc1csc(NC(=O)C2(C)CN(C)CCO2)n1 (centres undefined)	-3.67
Cc1cc(NCc2ccc(N3CCNC(=O)C3)cc2)nc(C)n1	-4.99
CCCN(C(=O)c1ccccn1)c1nc2c(s1)CCc1c-2cnn1C	6.23
COc1cccc(NC(=O)N2CC[C@@H]3CN(C)S(=O)(=O)[C@@H]3CC2)c1	7.3
O=C(NCCc1csc(-c2ccncc2)n1)C1CC(=O)N(C2CC2)C1 (centres undefined)	-8.44
Cn1cc(CN2CCC(CCC(=O)NCc3ccc(F)cc3)CC2)cn1	-19.5
CN(C)[C@@H]1CCN(C(=O)NC2CCCC2)[C@H]1Cc1ccncc1	5.83

Structure (SMILES)	cytotoxicity at 10 µM [%]
O=C(N[C@@H]1CCN(Cc2ccc(F)cc2F)C[C@H]1O)c1cccnc1	-10.4
CCOC(=O)CNc1nc(COC)nc2c1cnn2C	9
Cc1ccccc1C1(C(=O)NCCN2CCC(C)CC2)CCOCC1	3.57
COc1ccc(COCC(=O)N2CCCC(n3cncn3)C2)cc1 (centres undefined)	-11.1
N#Cc1c(Cl)nsc1NCc1cccnc1OCC(F)(F)F	25.5
Cc1cccnc1CC(C)Nc1ncc(C)c(N(C)C)n1 (centres undefined)	12.1
Cc1ncsc1CN1CC[C@H](O)[C@@H](n2cnc3c(N)ncnc32)CC1	-10.8
O=S(=O)(c1cccc(Cl)c1)N1C[C@@H]2CCN[C@@H]2C1	-0.331
O=C(NCCNc1ncccn1)C1CCCC1	-22.9
CCC[C@H]1CN(C2CCOCC2)C[C@@H]1NC(=O)CCn1ccnc1C	5.78
O=C(NCCN1CCCS1(=O)=O)c1scnc1Cl	-3.67
CNc1ccc(CC2CCCN(Cc3c[nH]cn3)C2)nn1 (centres undefined)	-1.71
Cc1occc1C(=O)N1CCCC(C2=Nc3ccccc3S(=O)(=O)N2)C1 (centres undefined)	4.03
CCN1CC2(CC1=O)CN(C(C)=O)CCN(C(=O)NC)C2 (centres undefined)	-3.62
Cc1ccccc1CC(=O)N1C[C@@H]2COC[C@]2(CN(C)C)C1	3.79
N#CCCN(CC1CC1)S(=O)(=O)c1cccc(Cl)c1	9.09
O=C(CCc1ccsc1)NCC1CCN(c2ccccc2)C1 (centres undefined)	21.1
CN(CCO)Cc1nnc(C2CCN(C(=O)c3ccccn3)CC2)n1C	0.5
CN(CC(=O)NCC(F)(F)F)Cc1cccc2c1OCCO2	-18.7
O=C(N[C@@H]1CN[C@H]2CCCO[C@H]21)c1cnccn1	6.38
O=C1CN(c2ccc(CNC(=O)NCCO)cc2)CCN1	-2.38
